Bioassay records: PubChem, several laboratories
In the library only some 1.8% were active in any assay of this set; here they are far more common.
hK5 inh: inhibitors of human kallikrein 5; Q9Y337; recombinant hK5, fluorogenic AMC substrate cleavage; inhibition, % at 5 µM; 0.59% of 210,000 active; AID 873;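 active means inhibition of 40% or more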;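 further: 0% = enzyme controls without compound and 100% = no-enzyme blanks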
Target sequence (Q9Y337 67-293 limits assumed): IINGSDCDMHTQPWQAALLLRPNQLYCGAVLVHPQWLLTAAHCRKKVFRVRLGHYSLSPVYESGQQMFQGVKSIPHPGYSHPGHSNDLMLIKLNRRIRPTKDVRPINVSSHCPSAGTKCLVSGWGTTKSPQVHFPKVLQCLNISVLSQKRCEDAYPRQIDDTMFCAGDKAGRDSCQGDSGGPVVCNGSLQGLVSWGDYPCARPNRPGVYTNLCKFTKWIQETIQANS
thrombin 1536: inhibitors of human thrombin; alpha-thrombin, Boc-VPR-AMC fluorogenic substrate cleavage; inhibition, % at 5 µM; 0.26% of 220,000 active;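 active means inhibition at or above 40%; inactive means inhibition below 40%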;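 further: 0% = enzyme with no compound and 100% = wells without enzyme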
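Material: human alpha-thrombin protein. Incubation: reaction at ambient temperature. Technique: fluorescence of released AMC, ex 355 nm, em 460 nm. Control set: no-compound enzyme wells and no-enzyme blanks. Also added: Boc-VPR-AMC substrate, 15 µM final. Buffer or medium: pH 7.5 Tris (50 mM) with NaCl 150 mM, Tween 20 0.05%.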
Platelet DG rel: modulates dense granule release in human platelets; human platelet-rich plasma, SFLLRN dense granule ATP release, luminescence; inhibition, %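 (compounds screened at 7.5 µM in platelet-rich plasma)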; 0.22% of 300,000 active;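 active means mean replicate score, as percent of positive control, at or above 50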
FXIIa inh: blocks human coagulation factor XIIa protease activity. AID 800. purified FXIIa, Boc-QGR-AMC fluorogenic substrate, 2 h. 0.3% of 220,000 active. inhibition, % at 5 µM; in the data active means inhibition above about 40%;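 further: 0% = enzyme with no compound and 100% = blank without enzyme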
FXIa inh: blocks human coagulation factor XIa protease activity. P03951. purified FXIa, Boc-Glu-Ala-Arg-AMC fluorogenic substrate. inhibition, % at 5 µM. 0.14% of 220,000 active. AID 798;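 active means inhibition of at least 40%; inactive means inhibition below 40%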;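 further: fluorescence of freed AMC excited at 355 nm; 0% = enzyme without compound and 100% = no enzyme blank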
Wee1 stabilizer: blocks degradation of human Wee1 kinase. AID 1321. HeLa Luc-Wee1K328M stability, luciferase luminescence; 100% = proteasome inhibitor MG132 effect. 1.2% of 220,000 active. reporter increase, % at 5 µM. P30291;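 active means activation above the mean of all tested compounds plus 3 SD, set per screening run, cut at about 8.8% in these data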;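 further: cells exposed to compound for 20 h before luminescence read; 0% = DMSO alone and 100% = MG132 at 30 µM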
Wee1 stab conf: human Wee1 degradation inhibition, confirmation; 4% of 1,100 active; activation, % at 5 µM; HeLa Luc-Wee1K328M degradation, luminescence; vehicle 0%, proteasome-blocked wells 100%; shares compounds with Wee1 stabilizer; in the data active means activation above about 8.9%
* = called active by the depositor; . = no result shown.

SMILES | hK5 inh | thrombin 1536 | Platelet DG rel | FXIIa inh | FXIa inh | Wee1 stabilizer | Wee1 stab conf
CC(CCc1ccccc1)NC(=O)c1cccc([N+](=O)[O-])c1 (stereo not drawn) | -18 | -10 | -5 | -1 | -4 | 2 | .
C=CCNCCCOc1ccc(C(C)(C)c2ccccc2)cc1 | -5 | 0 | 2 | 12 | 12 | 13* | -1
CCCS(=O)(=O)N1CCN(S(=O)(=O)c2ccccc2[N+](=O)[O-])CC1 | -8 | 0 | 12 | 2 | -3 | 11* | -1
CN(C)c1ccc(C(CNS(=O)(=O)c2ccc(F)c(F)c2)c2c[nH]c3ccccc23)cc1 (stereo not drawn) | -14 | -4 | -29 | 13 | 3 | 11* | 0
COc1ccc(CN(Cc2cccn2C)S(=O)(=O)c2ccc(F)cc2)cc1 | 6 | 2 | 3 | 6 | 13 | 11* | -1
CCC(O)(CC)C(=O)N=Nc1c(O)[nH]c2ccccc12 | -5 | -7 | -2 | 14 | 2 | 11* | 2
O=C(CC1Sc2ccccc2NC1=O)NCc1ccccc1 (stereo not drawn) | -3 | -1 | -2 | 8 | 2 | -2 | .
COc1ccc(OCCC(=O)N2CCOCC2)cc1 | -29 | 0 | 3 | -10 | -7 | 12* | 1
O=C(COC(=O)c1ccccn1)c1ccc([N+](=O)[O-])cc1 | . | . | 6 | . | . | . | .
O=C(Nc1ccc2c(c1)CCC2)c1ccc(F)cc1 | -9 | -13 | -23 | 11 | 2 | 17* | -2
Cc1ccc(Cc2cnc(N3C(=N)SC(C)C3=O)s2)cc1 (stereo not drawn) | -34 | -1 | 12 | -7 | -6 | -2 | .
CC(C)CC(=O)N1CCN(C(=O)c2ccc(F)cc2)CC1 | . | . | 2 | . | . | . | .
CN(C)CCCN(C(=O)c1ccco1)c1nc2ccc(F)cc2s1 | -4 | -7 | 0 | 9 | -6 | 2 | .
O=C1c2ccccc2NC(c2ccccc2)N1Cc1ccco1 (stereo not drawn) | -25 | -7 | -1 | 0 | -11 | 15* | 0
CC(C)Cn1c(-c2ccc(C#N)cc2)nc2c1c(=O)[nH]c(=O)n2CC(C)C | -18 | -3 | 7 | 3 | -5 | 36* | 1
COc1cc(/C=N/NC(=O)c2ccc(CSc3nncn3C)cc2)cc(OC)c1O | -3 | -11 | 0 | 10 | 2 | 11* | -2
O=[N+]([O-])c1ccc(/C=N/N2CCCCC2)cc1 | . | . | 1 | . | . | . | .
Cc1ccc(S(=O)(=O)N(CC(=O)N2CCOCC2)c2ccc(C(C)C)cc2)cc1 | . | . | -12 | . | . | . | .
N/C(=N\OC(=O)c1ccc(=O)n(Cc2ccc(Cl)cc2)c1)c1ccccn1 | -4 | -15 | 0 | 6 | 2 | 11* | 0
COc1ccccc1CNCC(=O)Nc1ccc(C(F)(F)F)cc1 | -1 | -1 | 1 | 9 | -1 | 12* | 0
CCNC(=S)N1CCN(CC(=O)Nc2ccc(OC)cc2)CC1 | -2 | -2 | -5 | 8 | -2 | 12* | -1
C=CCn1c(SCc2cc(=O)n3cc(C)ccc3n2)nnc1-c1ccc(F)cc1 | -8 | -2 | -1 | 3 | 1 | 15* | 2
Nc1ncnc2c1ncn2[C@@H]1O[C@H](CO)[C@@H](O)[C@@H]1O | . | . | 2 | . | . | . | .
C#CCOCCOCCOCCNc1nc(N2CCN(C(=O)[C@H](CCC(=O)O)n3cc(C(N)CC(C)C)nn3)CC2)nc(N2CCN(C(=O)[C@H](CCC(=O)O)n3cc(C(N)CC(C)C)nn3)CC2)n1 (stereo partly drawn) | 6 | 3 | 1 | 8 | 4 | 12* | -2
N/C(=N\OC(=O)c1ccccc1Cl)c1ccncc1 | . | -11 | -1 | 1 | -2 | 2 | .
SMILES | hK5 inh | thrombin 1536 | Platelet DG rel | FXIIa inh | FXIa inh | Wee1 stabilizer | Wee1 stab conf
Cc1cc(C(=O)NCC23CC4CC(CC(C4)C2)C3)c(C)o1 | 0 | -3 | -5 | 6 | -4 | 2 | .
CCN1C(=O)c2cccc3c(NC(=O)c4ccc(S(=O)(=O)N(C)C)cc4)ccc1c23 | 8 | 2 | -2 | 10 | 1 | 11* | 5
COc1ccc(C(=O)NCCS(=O)(=O)NCc2ccccc2)cc1 | . | . | -10 | . | . | . | .
Cn1c(SC/C=C/c2ccccc2)nnc1-c1ccco1 | -21 | 0 | 2 | 9 | 3 | 12* | 0
Cc1ccc(C(C(=O)NCc2ccco2)N(C(=O)CNC(=O)c2cccs2)c2c(C)cc(C)cc2C)cc1 (stereo not drawn) | -7 | -5 | -9 | 9 | -6 | 11* | 0
Cc1cccc2cc(CN(Cc3nnnn3C3CCCCC3)C3CCCC3)c3nnnn3c12 | -19 | 5 | -2 | 18 | 9 | -1 | .
COc1ccc(OCC(O)Cn2c(=N)n(CCN3CCCCC3)c3ccccc32)cc1 (stereo not drawn) | -19 | -3 | . | 14 | 1 | 14* | -3
O=C(Nc1ccccn1)c1csc2c1CCCC2 | 2 | -7 | 0 | 10 | -2 | 18* | 5
COCCNC(=O)C(c1ccc(C)o1)N(C(=O)c1snc(C(N)=O)c1N)c1ccc(C)cc1 (stereo not drawn) | -40 | 11 | -3 | 11 | 6 | -2 | .
O=C(Nc1ccccn1)c1sc2cccc(F)c2c1Cl | -1 | 3 | . | 5 | -5 | -1 | .
O=C(NNS(=O)(=O)c1ccc([N+](=O)[O-])cc1)c1ccc([N+](=O)[O-])cc1 | . | . | 23 | . | . | . | .
COc1cc2nc(C)sc2cc1SC | -9 | -1 | 2 | 6 | -5 | -1 | .
CC(=O)c1ccc(OCC(=O)c2cc(C)n(-c3ccc4c(c3)OCO4)c2C)cc1 | 10 | -4 | -2 | 7 | -9 | 15* | 0
O=C(Nc1ccc(C(=O)N2CCCC2)cc1)c1ccc(F)cc1Cl | . | . | 3 | . | . | . | .
COc1cccc2cc(-c3cn4cccc(C)c4n3)c(=O)oc12 | . | . | 3 | . | . | 1 | .
Nc1[nH]c(N=NC(=O)c2ccccc2O)c2ccccc12 | -33 | 0 | -9 | 17 | 10 | 14* | 2
O=C(NCc1ccccn1)c1ccc(-c2ccccc2)cc1 | 1 | -6 | -3 | 3 | -2 | 5 | .
CCOC(=O)c1ccc2c(c1)nc(C1CCN(S(=O)(=O)c3cccs3)CC1)n2CC | -1 | 4 | -6 | 52* | 38 | 2 | .
Cc1ccc(Cl)c(OCC(=O)Nc2cccnc2)c1 | . | . | 27 | . | . | . | .
O=C(NNC(=O)C(c1ccccc1)c1ccccc1)c1ccccn1 | -86 | -2 | 5 | 5 | 2 | 1 | .
Cc1ccc(S(=O)(=O)NC(CC(=O)NCC2CCCO2)c2ccccc2)cc1 (stereo not drawn) | -3 | -7 | 4 | 3 | -3 | 3 | .
COc1ccc(C(=O)c2oc3ccccc3c2N)cc1 | 7 | 0 | -7 | 9 | 8 | -1 | .
Cc1c(NC(=O)CC(=O)Nc2c(C)n(C)n(-c3ccccc3)c2=O)c(=O)n(-c2ccccc2)n1C | 5 | -5 | -2 | -2 | -9 | -3 | .
CSc1ccc(/C=N/n2c(Cc3ccc(Br)cc3)n[nH]c2=S)cc1 | -1 | -26 | -3 | 9 | -6 | 11* | 6
Cc1ccc(CCNC(=O)CNC(=S)N(Cc2ccccc2)Cc2cccnc2)cc1 | -3 | -5 | -3 | 6 | -3 | 15* | 0
Cn1nc(C(F)(F)F)c2cc(C(=O)Nc3ccc(C(F)(F)F)cc3)sc21 | 5 | -1 | -17 | 11 | 5 | 5 | .
